What was measured:
P388 [1] = test: Percentage increase in life span of murine leukemia P388 resistant to 5-FU, at a dose 108 mg/kg; format: functional; conditions: Mus musculus
Summary of the method: (§1)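 P-388 model in male BDF₁ mice, six per group, average weight 23 g: 1×10^6 cells ip on day 0, then compound in 0.9% saline ip daily ×5 from 24 h. Mice were observed up to 60 days. % ILS = (T/C − 1) × 100, using median survival of treated mice versus saline-treated controls.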

P388 [2] = test: Percentage increase in life span of murine leukemia P388 resistant to 5-FU, at a dose 180 mg/kg; format: functional; conditions: Mus musculus; summary of the method: as §1
P388 [3] = test: Median survival time (MST) of murine leukemia P388 (1*10e 6 cells) resistant to 5-FU in mice, dose of 108 mg/kg(ip); format: functional, Mus musculus
Summary of the method: (§2)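 Male BDF₁ mice, six per group, average weight 23 g, were inoculated ip with 1×10^6 P-388 cells on day 0. Compound in 0.9% saline was given ip daily for 5 days from 24 h post-implant. Mice were followed for 60 days or until death, and median survival time was recorded. Saline-treated controls numbered 20 mice.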

P388 [4] = test: Percentage increase in life span of murine leukemia P388 sensitive to 5-FU at dose 108 mg/kg; format: functional; conditions: Mus musculus; summary of the method: as §1
P388 [5] = test: Average percentage weight change on day 6 in murine leukemia P388 sensitive to 5-FU at a dose 108 mg/kg; format: functional, Mus musculus
Summary of the method: (§3)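 Male BDF₁ mice, six per group, average weight 23 g, were inoculated ip on day 0 with 1×10^6 P-388 leukemia cells, either 5-FU-sensitive or 5-FU-resistant. Compound in 0.9% saline was given ip once daily for 5 consecutive days, starting 24 h after tumor transplantation. Saline-treated animals served as controls.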

P388 [6] = test: Median survival time (MST) of murine leukemia P388 (1*10e 6 cells) sensitive to 5-FU in mice, dose of 300 mg/kg(ip); format: functional, Mus musculus; summary of the method: as §2
P388 [7] = test: Average percentage weight change on day 6 in murine leukemia P388 sensitive to 5-FU at dose 300 mg/kg; format: functional, Mus musculus; summary of the method: as §3
P388 [8] = test: Median survival time (MST) of murine leukemia P388 (1*10e 6 cells) sensitive to 5-FU in mice at dose of 180 mg/kg(ip); format: functional, Mus musculus; summary of the method: as §2
P388 [9] = test: Average percentage weight change on day 6 in murine leukemia P388 resistant to 5-FU at dose 108 mg/kg; format: functional, Mus musculus; summary of the method: as §3
P388 [10] = test: Median survival time (MST) of murine leukemia P388 (1*10e 6 cells) sensitive to 5-FU in mice at dose of 108 mg/kg(ip); format: functional, Mus musculus; summary of the method: as §2
P388 [11] = test: Average percentage weight change on day 6 in murine leukemia P388 sensitive to 5-FU at dose 500 mg/kg; format: functional, Mus musculus; summary of the method: as §3
P388 [12] = test: Percentage increase in life span of murine leukemia P388 sensitive to 5-FU at dose 180 mg/kg; format: functional; conditions: Mus musculus; summary of the method: as §1
P388 [13] = test: Percentage increase in life span of murine leukemia P388 sensitive to 5-FU at dose 300 mg/kg; format: functional; conditions: Mus musculus; summary of the method: as §1
P388 [14] = test: Average percentage weight change on day 6 in murine leukemia P388 resistant to 5-FU at dose 300 mg/Kg; format: functional, Mus musculus; summary of the method: as §3
P388 [15] = test: Average percentage weight change on day 6 in murine leukemia P388 sensitive to 5-FU at a dose 180 mg/kg; format: functional, Mus musculus; summary of the method: as §3
P388 [16] = test: Median survival time (MST) of murine leukemia P388 (1*10e 6 cells) resistant to 5-FU in mice, dose of 180 mg/kg(ip); format: functional, Mus musculus; summary of the method: as §2
P388 [17] = test: Median survival time (MST) of murine leukemia P388 (1*10e 6 cells) sensitive to 5-FU in mice, dose of 500 mg/kg(ip); format: functional, Mus musculus; summary of the method: as §2
P388 [18] = test: Median survival time (MST) of murine leukemia P388 (1*10e 6 cells) resistant to 5-FU in mice, dose of 300 mg/kg(ip); format: functional, Mus musculus; summary of the method: as §2
P388 [19] = test: Average percentage weight change on day 6 in murine leukemia P388 resistant to 5-FU at dose 180 mg/kg; format: functional, Mus musculus; summary of the method: as §3
P388 [20] = test: Percentage increase in life span of murine leukemia P388 sensitive to 5-FU at dose 500 mg/kg; format: functional; conditions: Mus musculus; summary of the method: as §1

O=c1[nH]c(=O)n([C@H]2C[C@H](O)[C@@H](COP3(=O)NCCCO3)O2)cc1F (stereo not given in full)
ILS at 108 mg/kg (P388 [1]): 0% | ILS at 180 mg/kg (P388 [2]): 0% | MST (P388 [3]): 10 days | ILS at 108 mg/kg (P388 [4]): 33% | Weight change (P388 [5]): -6.6% | MST (P388 [6]): 14 days | Weight change (P388 [7]): -15.7% | MST (P388 [8]): 13 days | Weight change (P388 [9]): -3.4% | MST (P388 [10]): 12 days | Weight change (P388 [11]): -17.9% | ILS at 180 mg/kg (P388 [12]): 44% | ILS at 300 mg/kg (P388 [13]): 55% | Weight change (P388 [14]): -5% | Weight change (P388 [15]): -13.9% | MST (P388 [16]): 10 days | MST (P388 [17]): 17 days | MST (P388 [18]): 9 days | Weight change (P388 [19]): -3.7% | ILS at 500 mg/kg (P388 [20]): 89%

From ChEMBL document CHEMBL1122269, “Synthesis and biological evaluation of neutral derivatives of 5-fluoro-2'-deoxyuridine 5'-phosphate” (1983)
